# PMI act satM6P: increases human PMI activity with near-saturating mannose 6-phosphate; hit rate 0.34% among 190,000; activation factor at 20 µM; coupled PMI enzyme assay, resazurin fluorescence, 20 min; stronger effect = higher value; 1 = untreated enzyme, 0 = substrate-free blank; AID 1216;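 active means activation factor of 2 or more at 20 µM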
# Target sequence (P34949 whole entry, looked up): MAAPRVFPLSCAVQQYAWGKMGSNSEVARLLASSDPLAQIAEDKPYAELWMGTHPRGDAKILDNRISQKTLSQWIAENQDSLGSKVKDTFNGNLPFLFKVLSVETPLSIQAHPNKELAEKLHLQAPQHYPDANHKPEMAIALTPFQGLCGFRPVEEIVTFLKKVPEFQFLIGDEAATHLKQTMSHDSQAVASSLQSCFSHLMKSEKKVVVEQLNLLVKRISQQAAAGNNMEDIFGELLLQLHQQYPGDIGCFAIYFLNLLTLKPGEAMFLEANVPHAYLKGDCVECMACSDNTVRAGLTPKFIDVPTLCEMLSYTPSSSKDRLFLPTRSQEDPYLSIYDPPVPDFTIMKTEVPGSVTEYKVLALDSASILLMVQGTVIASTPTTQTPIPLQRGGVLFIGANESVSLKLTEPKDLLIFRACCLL
#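 Test system: Human PMI in coupled enzyme assay | Input: 15 ng/mL PMI | Medium: HEPES-buffered pH 7.4 with magnesium and detergent | Compound: One concentration, 20 µM, in 1% DMSO | Incubation: Enzyme reaction with compound 20 min at room temperature | Detection: Diaphorase-driven resazurin-to-resorufin fluorescence, excitation 544, emission 590 nm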
# L major viab: reduces viability of Leishmania major promastigotes; resazurin fluorescence viability; inhibition, % at 10 µM; hit rate 9% among 200,000; in the data active means inhibition above about 50%;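 further: promastigotes grown with compound for 44 hours at 28 °C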
# PMI act: activators of human phosphomannose isomerase. P34949. purified human PMI, coupled resazurin fluorescence, 20 min; stronger effect = higher value; 1 = vehicle control, 0 substrate-free wells. activation factor at 20 µM. hit rate 0.005% among 190,000;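 active means activation factor of 2 or more at 20 µM, relative to plate controls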
# WT yeast gro inh: growth inhibition of WT yeast, mitochondrial fusion screen; mitochondrial fusion phenotypic screen, WT strain; inhibition, % at 10 µM; hit rate 2.1% among 190,000; in the data active means inhibition above about 58%; tested in S. cerevisiae
# Diaphorase act: activates diaphorase or chemically reduces, flagging diaphorase assay artifacts; Diaphorase/resazurin coupled assay, resorufin fluorescence, 16 min; stronger effect = higher value; 1 = vehicle wells, 0 = NADH-free wells; activation factor at 20 µM; hit rate 0.005% among 190,000; AID 1229;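 active means diaphorase activity raised at least twofold by the compound at 20 µM; inactive means activation factor below 2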
#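 Material: purified diaphorase enzyme from Clostridium kluyveri / Medium: HEPES pH 7.4 buffer with MgCl2 and Tween 20 / Schedule: enzyme reaction of 16 min at room temperature / Measured by: resorufin fluorescence, excitation 544 nm, emission 590 nm / Evaluation: rise in resorufin formation, marking diaphorase activation or chemical reduction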
# * hit, by the source's call; . = not tested or not shown. Shown are actives, neighbours in structure and some others; about 10% of the full set was active somewhere.
SMILES,PMI act satM6P,L major viab,PMI act,WT yeast gro inh,Diaphorase act
CC(=O)N(c1ccc2oc(=O)sc2c1)S(=O)(=O)c1ccccc1,0.6,-3,0.8,20,0.7
O=C(/C=C/c1ccc(OC2CSC2)cc1)c1ccc(Cl)cc1,1,54*,1,2,0.8
O=C(N/N=C/c1cccs1)c1cncc(Br)c1,1,11,1,5,1
O=C(/C=C/c1ccc(Cl)cc1Cl)Nc1ccc(CN2CCOCC2)cc1,0.9,70*,0.8,44,0.8
COc1ccc(C)cc1N(CC(=O)N1CCc2ccccc2C1)S(C)(=O)=O,1,-5,1,0,1
Cc1cc(OCCn2ccnc2)ccc1C(C)C,1.2,97*,1,25,1
CCC(C)n1c(=S)[nH]c2c(sc3ccc([N+](=O)[O-])cc32)c1=O (centres undefined),1,7,1,68*,0.4
Cn1cc(CC(=O)N2CCN(c3ccc(Cl)cc3)CC2)c2ccccc21,1,65*,0.9,45,0.9
Cc1sc(-n2c(C)cc(/C=N/n3cnnc3)c2C)c(C#N)c1C,0.8,77*,0.7,-5,0.8
Cc1ccc(/C=N/NC(=O)CN(Cc2ccccc2)S(=O)(=O)c2ccc3c(c2)OCCO3)cc1,0.9,95*,0.8,8,0.9
O=C(c1ccccc1)N1CN2CN(C(=O)c3ccccc3)CC([N+](=O)[O-])(C2)C1,1,-4,0.9,0,0.9
COc1ccc(-c2cc3nc4c(c(N5CCC6(CC5)OCCO6)n3n2)CCC4)cc1,0.9,34,0.9,0,0.6
Cc1ccc(C)c(NS(=O)(=O)c2cc(C(=O)N3CCc4ccccc4C3)ccc2Cl)c1,0.9,98*,0.9,15,0.9
Cc1ccc(S(=O)(=O)N2N=C3CCCCC3C2(O)C(F)(F)F)cc1 (centres undefined),1.1,-2,1.3,4,1
COc1ccc(CCN(C)Cc2ccc(OCc3ccccc3)c(OC)c2)cc1OC,1.1,64*,1,27,1
CCOC(=O)c1nnn(CC(=O)Nc2cccc(Cl)c2C)c1C(=O)OCC,1,7,1,6,0.9
Cc1cc(C(C)(C)C)ccc1OCCn1ccnc1,0.9,62*,0.9,72*,0.8
CC1Cc2ccccc2N1C(=O)Cn1c(=O)oc2cc(S(=O)(=O)N3CCCCC3)ccc21 (centres undefined),0.9,100*,0.8,-10,0.7
O=C(CSc1nnc2c(Cl)cc(Cl)cn12)N1CCN(c2ccc(F)cc2)CC1,0.9,53*,1,-17,0.9
CCC(C)[C@H](NC(=O)NC1CCN(Cc2ccccc2)CC1)C(=O)OC (some centres undefined),1,70*,0.9,0,0.9
O=C(/C(C=Nc1ccc(F)cc1)=C(/O)c1ccco1)C(F)(F)F,1.4,2,1.2,-7,1
O=C(Cc1ccc(F)cc1)Nc1ccc(S(=O)(=O)N2CCCCC2)cc1,0.9,2,0.9,4,0.6
COc1ccc(NS(=O)(=O)c2ccc(NC(=S)NC(=O)c3ccc(Br)cc3)cc2)nn1,1,85*,0.8,1,0.7
Cc1cccc(NC(=O)COC(=O)c2cc3ccccc3oc2=O)c1,1.1,-8,1.1,7,1
CCOC(=O)c1cc(=O)n(-c2ccc(Cl)cc2C)[nH]1,1.7,55*,1.4,-8,0.9
SMILES,PMI act satM6P,L major viab,PMI act,WT yeast gro inh,Diaphorase act
O=c1cc(-c2ccccc2)[nH]n1-c1ccc([N+](=O)[O-])cc1,1.1,0,1.1,.,0.9
COCCNC(=S)NC(=O)CC12CC3CC(CC(C3)C1)C2,0.9,88*,0.8,1,0.8
O=C(NCc1ccco1)C(=O)NCC1OCCCN1S(=O)(=O)c1ccccc1 (centres undefined),1.1,0,1.1,-16,1
CO/N=C(\Cn1ncc(NC2CCCCC2)c(Br)c1=O)c1ccc(Cl)cc1,1,6,0.9,71*,0.8
O=C(NC(=S)Nc1ccc(S(=O)(=O)NC2CCCCC2)cc1)c1cccs1,0.9,15,0.8,64*,0.8
C/C(=N\NC(=O)c1cccc(S(=O)(=O)N2CCCC2)c1)c1ccco1,0.9,-5,1,1,0.9
CCC(Sc1nnnn1-c1ccccc1)C(=O)NC(C)c1ccccc1 (centres undefined),1,4,0.9,13,0.9
CN(CC(=O)Nc1ccc(N2CCOCC2)cc1)CC(=O)Nc1ccc(Cl)cc1[N+](=O)[O-],0.9,-1,0.8,30,0.9
O=C(CN1CCCc2ccccc21)NC(=O)NC1CCCCC1,1,18,1.1,-1,1.1
CCOc1ccc(NC(=S)NC2CC3CCC(C2)N3Cc2ccco2)cc1 (centres undefined),1,68*,1,12,1
Cc1cccc(CCN2CCC(C(=O)c3ccc(NS(C)(=O)=O)cc3)CC2)n1,1.2,.,1.1,-4,1
O=C(NCCSCc1c(F)cccc1Cl)c1ccc(CN2CCOCC2)cc1,1,80*,1.1,-1,0.9
Cc1ccccc1-n1c(C)nnc1SCC(=O)N(C)C1CCS(=O)(=O)C1 (centres undefined),0.9,-4,1,-21,0.9
C=CCNC(=S)NCC1COc2ccccc2O1 (centres undefined),0.9,-4,1,1,0.9
COc1ccc(CC2(CO)CCN(Cc3cc4ccccc4o3)CC2)cc1,0.8,79*,0.9,16,0.9
O=C(N/N=C/c1ccncc1)c1cccc(N/N=C/c2ccncc2)c1,1.2,-6,1.4,8,1.1
Cc1n[nH]c(C)c1S(=O)(=O)N1CCCC(C(=O)N2CCN(c3ccc(Cl)cc3)CC2)C1 (centres undefined),1,52*,1,10,1
Cc1cc2c3c(c1)C1(SCC(=O)N1c1ccc(F)cc1)C(=O)N3C(C)(C)CC2C (centres undefined),0.9,61*,0.9,63*,0.9
Cc1ncc(CO)c(/C=N/NC(=S)Nc2cccc(Cl)c2)c1O,1.6,38,1.4,16,0.7
Cc1ccc(-c2c(C(=O)N(C)Cc3ccccc3)oc(=O)c3ccccc23)cc1,1,82*,1,67*,1
CC(C)CCN1CCN(Cc2cccc(C(F)(F)F)c2)CC1CCO (centres undefined),1,92*,0.9,0,0.8
Cc1cc(C)c2c(n1)sc1c(-c3ccccc3)c(C#N)c(N)nc12,1.1,-2,0.9,-4,1
CC12CCC(C/C1=N/OC(=O)c1cccc([N+](=O)[O-])c1)C2(C)C (centres undefined),1,5,1,13,0.9
Cc1cc(C(=O)CSc2cccc[n+]2[O-])c(C)n1-c1ccccc1,0.9,2,1,-8,0.9
COc1cccc2[nH]c3c(N4CCC(C)CC4)ncnc3c12,1.1,94*,1,13,1

# Assay outcomes: PubChem BioAssay, several laboratories
